Values after ≈ are worked out from the molar mass of the structure shown. Active and inactive are the calls of the source.
Key:
Escherichia coli [1] = test: Potentiation of rifampicin-induced antibiotic activity against Escherichia coli ATCC 25922 assessed as MIC fold reduction at 8 ug/ml after 18 hrs by microbroth dilution method; format: functional; details: dose 8 µg/ml
Pseudomonas aeruginosa [2] = test: Potentiation of trimethoprim-induced antibiotic activity against Pseudomonas aeruginosa PAO1 assessed as MIC fold reduction at 8 ug/ml after 18 hrs by microbroth dilution method; format: functional; details: dose 8 µg/ml
Pseudomonas aeruginosa [3] = test: Antibacterial activity against MDR clinical isolate Pseudomonas aeruginosa PA259 assessed as reduction in bacterial growth after 18 hrs in presence of cefiderocol by microbroth dilution method; format: functional
Summary of the method: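 Checkerboard in MHB. Cefiderocol was 2-fold serially diluted along one axis and the adjuvant along the other. Inoculum was prepared from 0.5 McFarland saline suspensions diluted 1:50 in MHB, giving about 5 × 10^5 CFU/mL final. Plates ran 18 h at 37 °C, with turbidity confirmed at 590 nm. FIC = combination MIC ÷ MIC alone for each agent, and FIC index = sum of both. Interpretation: ≤0.5 synergy, >0.5–4 additive, >4 antagonism.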

Escherichia coli [4] = test: Potentiation of niclosamide-induced antibiotic activity against Escherichia coli ATCC 25922 assessed as MIC fold reduction at 8 ug/ml after 18 hrs by microbroth dilution method; format: functional; details: dose 8 µg/ml
Pseudomonas aeruginosa [5] = test: Antibacterial activity against […] Pseudomonas aeruginosa PAO1 assessed as reduction in bacterial growth after 18 hrs by microbroth dilution method; format: functional
Summary of the method: (§1)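 Broth microdilution per CLSI in Mueller-Hinton broth (MHB). Overnight cultures were adjusted to 0.5 McFarland in saline, diluted 1:50 in MHB, and added at about 5 × 10^5 CFU/mL final to equal volumes of 2-fold serial dilutions of agent. Incubation was 18 h at 37 °C. MIC was the lowest concentration with no visible turbidity, confirmed by absorbance at 590 nm.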

Pseudomonas aeruginosa [6] = test: Antibacterial activity against MDR clinical isolate Pseudomonas aeruginosa PA264 assessed as reduction in bacterial growth after 18 hrs by microbroth dilution method; format: functional; summary of the method: as §1
Pseudomonas aeruginosa [7] = test: Potentiation of fosfomycin-induced antibiotic activity against Pseudomonas aeruginosa PAO1 assessed as MIC fold reduction at 8 ug/ml after 18 hrs by microbroth dilution method; format: functional; details: dose 8 µg/ml
Summary of the method: (§2)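 Adjuvant held at a fixed 8 μg/mL while the antibiotic was 2-fold serially diluted in Mueller-Hinton broth (MHB), per CLSI microbroth dilution. Overnight cultures were adjusted in saline to 0.5 McFarland, then diluted 1:50 in MHB to about 5 × 10^5 CFU/mL final, and incubated 18 h at 37 °C. MIC was the lowest concentration with no visible turbidity, confirmed at 590 nm. Fold potentiation = MIC alone / MIC with adjuvant.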

Pseudomonas aeruginosa [8] = test: Antibacterial activity against MDR clinical isolate Pseudomonas aeruginosa PA86052 assessed as potentiation of cefiderocol antibacterial activity by measuring FIC index after 18 hrs by microbroth dilution method; format: functional
Summary of the method: (§3)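 Checkerboard in MHB (iron-replete, not iron-depleted CAMHB). Cefiderocol was 2-fold serially diluted along one axis and the adjuvant along the other. Inoculum was 0.5 McFarland diluted 1:50, about 5 × 10^5 CFU/mL final. Incubation was 18 h at 37 °C, with turbidity read visually and confirmed at 590 nm. FIC was the MIC in combination over the MIC alone for each agent, and the FIC index was their sum. Cut-offs were ≤0.5 synergy, >0.5–4 additive, >4 antagonism.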

Pseudomonas aeruginosa [9] = test: Antibacterial activity against MDR clinical isolate Pseudomonas aeruginosa PA259 assessed as reduction in bacterial growth after 18 hrs by microbroth dilution method; format: functional
Summary of the method: (§4)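 CLSI broth microdilution. Overnight cultures were adjusted in saline to 0.5 McFarland, diluted 1:50 in Mueller-Hinton broth (MHB), and inoculated at about 5 × 10^5 CFU/mL. Agents were 2-fold serially diluted in MHB, mixed 1:1 with inoculum, and held at 37 °C for 18 h. MIC was the lowest concentration with no visible turbidity, confirmed at 590 nm.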

Escherichia coli [10] = test: Potentiation of tobramycin-induced antibiotic activity against Escherichia coli ATCC 25922 assessed as MIC fold reduction at 8 ug/ml after 18 hrs by microbroth dilution method; format: functional; details: dose 8 µg/ml
Pseudomonas aeruginosa [11] = test: Antibacterial activity against colistin-resistant clinical isolate Pseudomonas aeruginosa PA91433 assessed as reduction in bacterial growth after 18 hrs in presence of cefiderocol by microbroth dilution method; format: functional; summary of the method: as §3
Pseudomonas aeruginosa [12] = test: Antibacterial activity against MDR clinical isolate Pseudomonas aeruginosa PA101885 assessed as reduction in bacterial growth after 18 hrs by microbroth dilution method; format: functional; summary of the method: as §4
Pseudomonas aeruginosa [13] = test: Potentiation of erythromycin-induced antibiotic activity against Pseudomonas aeruginosa PAO1 assessed as MIC fold reduction at 8 ug/ml after 18 hrs by microbroth dilution method; format: functional; details: dose 8 µg/ml; summary of the method: as §2
Pseudomonas aeruginosa [14] = test: Potentiation of cefotaxime-induced antibiotic activity against Pseudomonas aeruginosa PAO1 assessed as MIC fold reduction at 8 ug/ml after 18 hrs by microbroth dilution method; format: functional; details: dose 8 µg/ml; summary of the method: as §2
Pseudomonas aeruginosa [15] = test: Antibacterial activity against MDR clinical isolate Pseudomonas aeruginosa PA260 assessed as reduction in bacterial growth after 18 hrs by microbroth dilution method; format: functional; summary of the method: as §4
Pseudomonas aeruginosa [16] = test: Antibacterial activity against MDR clinical isolate Pseudomonas aeruginosa PA108590 assessed as reduction in bacterial growth after 18 hrs by microbroth dilution method; format: functional; summary of the method: as §4
Acinetobacter baumannii [17] = test: Potentiation of cotrimoxazole-induced antibiotic activity against Acinetobacter baumannii ATCC 17978 assessed as MIC fold reduction at 8 ug/ml after 18 hrs by microbroth dilution method; format: functional; details: dose 8 µg/ml; summary of the method: as §2
Enterobacter cloacae = test: Antibacterial activity against Enterobacter cloacae 118564 assessed as reduction in bacterial growth after 18 hrs in presence of cefiderocol by microbroth dilution method; format: functional
Summary of the method: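 Checkerboard in Mueller-Hinton broth: cefiderocol 2-fold diluted on one axis, adjuvant 2-fold on the other. Overnight cultures were adjusted to 0.5 McFarland in saline, diluted 1:50 in MHB, and inoculated at about 5 × 10^5 CFU/mL. Incubation was 18 h at 37 °C. Turbidity was read visually and confirmed at 590 nm. FIC index = FIC of antibiotic + FIC of adjuvant; ≤0.5 synergy, >4 antagonism.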

Acinetobacter baumannii [18] = test: Potentiation of chloamphenicol-induced antibiotic activity against Acinetobacter baumannii ATCC 17978 assessed as MIC fold reduction at 8 ug/ml after 18 hrs by microbroth dilution method; format: functional; details: dose 8 µg/ml; summary of the method: as §2
Acinetobacter baumannii [19] = test: Potentiation of colistin-induced antibiotic activity against Acinetobacter baumannii ATCC 17978 assessed as MIC fold reduction at 8 ug/ml after 18 hrs by microbroth dilution method; format: functional; details: dose 8 µg/ml; summary of the method: as §2
Escherichia coli [20] = test: Potentiation of minocycline-induced antibiotic activity against Escherichia coli ATCC 25922 assessed as MIC fold reduction at 8 ug/ml after 18 hrs by microbroth dilution method; format: functional; details: dose 8 µg/ml; summary of the method: as §2
Pseudomonas aeruginosa [21] = test: Potentiation of ceftazidime-induced antibiotic activity against MDR clinical isolate Pseudomonas aeruginosa PA264 assessed as MIC fold reduction at 8 ug/ml after 18 hrs by microbroth dilution method; format: functional, organism-based; details: dose 8.0 µg/ml; summary of the method: as §2
Pseudomonas aeruginosa [22] = test: Potentiation of cefiderocol-induced antibiotic activity against MDR clinical isolate Pseudomonas aeruginosa PA259 assessed as MIC fold reduction at 8 ug/ml after 18 hrs by microbroth dilution method; details: dose 8 µg/ml

NC[C@H]1O[C@H](O[C@H]2[C@H](OCCCCc3cn(-c4ccc(NC(=O)c5cc(Cl)ccc5O)cc4)nn3)[C@@H](O[C@H]3O[C@H](CO)[C@@H](O)[C@H](N)[C@H]3O)[C@H](N)C[C@@H]2N)[C@H](N)C[C@@H]1O
fold change (FC) (Escherichia coli [1]): 4
fold change (FC) (Pseudomonas aeruginosa [2]): 4
MIC (Pseudomonas aeruginosa [3]): 4 µg/mL
fold change (FC) (Escherichia coli [4]): 4
MIC (Pseudomonas aeruginosa [5]): 64 µg/mL (≈ 76.5 µM)
MIC (Pseudomonas aeruginosa [6]): > 128 µg/mL
fold change (FC) (Pseudomonas aeruginosa [7]): 4
FIC (Pseudomonas aeruginosa [8]): 1
MIC (Pseudomonas aeruginosa [9]): > 128 µg/mL
fold change (FC) (Escherichia coli [10]): 4
MIC (Pseudomonas aeruginosa [11]): 1 µg/mL
MIC (Pseudomonas aeruginosa [12]): > 128 µg/mL
fold change (FC) (Pseudomonas aeruginosa [13]): 4
fold change (FC) (Pseudomonas aeruginosa [14]): 4
MIC (Pseudomonas aeruginosa [15]): > 128 µg/mL
MIC (Pseudomonas aeruginosa [16]): > 128 µg/mL
fold change (FC) (Acinetobacter baumannii [17]): 4
MIC (Enterobacter cloacae): 0.25 µg/mL
fold change (FC) (Acinetobacter baumannii [18]): 4
fold change (FC) (Acinetobacter baumannii [19]): 4
fold change (FC) (Escherichia coli [20]): 4
Activity (Pseudomonas aeruginosa [21]): Active
fold change (FC) (Pseudomonas aeruginosa [22]): 32
